Records with an inconclusive call do not appear.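 Rule for the calls, unless noted: active = cell viability at or below a set limit in both duplicate runs, the limit being the all-compound median minus 4 SD (cut at about 23% in these data, passing the limit was not always enough); inconclusive = no clear call, values can overlap the other calls; inactive = the rest.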
Tests used:
[1] = S. cerevisiae growth inhibition in permissive medium (OD615), pilot counter-assay for S. cerevisiae lifespan shortening project, permissive growth control (AID 705;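 active = growth inhibition above 25% in both replicates, a cutoff set 3 SD above the mean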); conditions: OD615, 24 h, at 10 µM, stronger effect = higher value
In short: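 System: Engineered DeaD yeast | Buffer or medium: SC raffinose/galactose permissive medium | Doses: 10 µM single dose, 0.25% DMSO | Times: 24 h exposure, 30 °C | Measured by: OD615 turbidity read | Read-out: Yeast growth inhibition indicated by reduced 24 h OD615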

[2] = S. cerevisiae growth inhibition in restrictive medium, OD615, pilot screen, restrictive growth control, yeast lifespan reduction project (AID 706;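 active = growth inhibition above a set limit, 3 SD over mean compound inhibition, in both replicates, cut at about 43% in these data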;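 note: modified DeaD lifespan yeast strain shifted to restrictive glucose medium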); conditions: OD615, 48 h, at 10 µM, stronger effect = higher value
In short: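 Assay system: engineered S. cerevisiae DeaD strain; Buffer or medium: CSMM-D glucose medium; Dosing: 10 µM compound, 0.25% DMSO; Times: cell pre-growth 4 h, compound exposure 48 h, 30 °C; Detection: absorbance (optical density) measured at 615 nm.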

[3] = doxorubicin toxicity protection in MRP-1 cells – H69AR cells, CellTiter-Glo, duplicate, MRP-1 activator project, pilot screen (AID 807;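 active = viability increase at or above a cutoff of the median across tested compounds plus 3 SD, cut at about 8.5% in these data, passing the limit was not always enough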;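 note: compound pretreatment 18-22 h then 72 h combined with doxorubicin; 0% = doxorubicin alone and 100% = vehicle without doxorubicin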); conditions: H69AR viability with doxorubicin, CellTiter-Glo luminescence; at 10 µM; stronger effect = higher value
[4] = viability of HCT116 without oncogenic beta-catenin – human colon tumor cells, pilot screen (AID 823); conditions: HCT116 beta-catenin knockout viability, CellTiter-Glo, 60 h; at 10 µM; stronger effect = lower value;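 note: 0% = wells killed by 20 µM Hyamine and 100% = untreated DMSO cell wells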
[5] = viability of PTEN-null HCT116 cells – cell-based, HCT116 clonal line, CellTiter-Glo, pilot screen (AID 824;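 active = viability at or below 27.92% in each of two runs, the all-compound median minus 4 SD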;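 note: 0% = 20 µM Hyamine control and 100% = vehicle cell control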); conditions: HCT116 PTEN-deleted viability, 60 h, at 10 µM, stronger effect = lower value
[6] = RAM pathway blockade in budding yeast – dse1pr::URA3 reporter, 5-FOA selection, pilot screen (AID 869;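 active = inhibition over a set limit, the all-compound mean plus 3 SD, in both replicate runs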;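 note: 0% = DMSO wells with no growth and 100% = 10 µM 1-NA-PP1 with full growth; RAM network block rescues cells from 5-FOA so hits raise OD615 growth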); conditions: S. cerevisiae dse1pr::URA3 5-FOA growth, OD615, 2 d; at 10 µM; stronger effect = higher value; strain carries analog-sensitive mutant Cbk1 kinase
[7] = RAM signaling pathway blockade in yeast – S. cerevisiae, Pdr1DBD-CYC8 efflux-inhibited sensitized strain, primary screen (AID 1298;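 active = RAM network inhibition above 8.4% in each of two replicates, 3 SD over the compound average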;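 note: 0% = DMSO untreated cells without growth and 100% = 10 µM 1-NA-PP1 full growth; higher means more yeast growth rescued from 5-FOA killing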); conditions: S. cerevisiae cbk1-as DSE1-URA3 strain, 5-FOA growth OD615, 2 d; at 50 µM; stronger effect = higher value

CC(=O)c1ccc(NC(=O)CN2C(=O)COc3ccc(Cl)cc32)cc1
inactive: growth inhibition [1] -16.9% | growth inhibition [2] -13.2% | viability increase [3] -2.36% | viability [4] 84% | viability [5] 79.2% | inhibition [6] 2.46% | RAM network inhibition [7] 5.11%

CN(C)CCN(Cc1ccccc1)c1ccnc(N(C)C)c1C#N
inactive: growth inhibition [1] -13.2% | growth inhibition [2] -17.6% | viability increase [3] -4.22% | viability [4] 85.2% | viability [5] 89.5% | inhibition [6] 1.11% | RAM network inhibition [7] 2.08%

CCOc1ccc(CC(=O)NCc2cn3c(C)csc3n2)cc1
inactive: growth inhibition [1] -5.88% | growth inhibition [2] 12.6% | viability increase [3] -0.15% | viability [4] 97.4% | viability [5] 102% | inhibition [6] 1.14% | RAM network inhibition [7] 6.38%

CN(C)CCCNCCCNC(=O)/C(=N\O)c1ccccn1
inactive: growth inhibition [1] -3.34% | growth inhibition [2] -2.4% | viability increase [3] 1.1% | viability [4] 93.3% | viability [5] 105% | inhibition [6] 1.53% | RAM network inhibition [7] 2.45%

OC(C#CCN1CCOCC1)c1cccs1 (stereo not given)
inactive: growth inhibition [1] -5.03% | growth inhibition [2] 2.95% | viability increase [3] -0.71% | viability [4] 102% | viability [5] 98.4% | inhibition [6] 2.15% | RAM network inhibition [7] 4.66%

COc1ccc(-n2c(Cc3cccn3C)nnc2SCC(=O)NC2CCCC2)cc1
inactive: growth inhibition [1] -6.13% | growth inhibition [2] 5.99% | viability increase [3] 0.53% | viability [4] 94.1% | viability [5] 92.4% | inhibition [6] 0.835% | RAM network inhibition [7] 3.89%

Cc1ccc(C)c(N2CCN(c3ncnc4c3cnn4-c3ccccc3)CC2)c1
inactive: growth inhibition [1] -11.6% | growth inhibition [2] -18.3% | viability increase [3] 2.4% | viability [4] 72.5% | viability [5] 68.6% | inhibition [6] 3.82% | RAM network inhibition [7] 7.43%

COc1ccc(C2=NOC(C(=O)Nc3cc(C)nn3-c3ccccc3)C2)cc1OC (stereo not given)
inactive: growth inhibition [1] -14.9% | growth inhibition [2] -31.2% | viability increase [3] -0.06% | viability [4] 103% | viability [5] 97.1% | inhibition [6] 1.11% | RAM network inhibition [7] 1.36%

COC(=O)c1ccccc1NC(=O)c1c(O)c2c([nH]c1=O)CCCC2
inactive: growth inhibition [1] -23.1% | growth inhibition [2] -12.7% | viability increase [3] -5.62% | viability [4] 88.3% | viability [5] 93% | inhibition [6] 1.71% | RAM network inhibition [7] 1.65%

CC1CCCCC1NC(=O)c1ccc(CNc2c(N3CCCC3)c(=O)c2=O)cc1 (stereo not given)
inactive: growth inhibition [1] -2.63% | growth inhibition [2] 8.32% | viability increase [3] -0.12% | viability [4] 96.7% | viability [5] 90.8% | inhibition [6] 1.01% | RAM network inhibition [7] 0.72%

COC(=O)c1ccccc1NC(=O)C1CCCN(c2nnc(-n3cccc3)s2)C1 (stereo not given)
inactive: growth inhibition [1] -1.67% | growth inhibition [2] 4.77% | viability increase [3] -2.28% | viability [4] 86.2% | viability [5] 82.2% | inhibition [6] 1.65% | RAM network inhibition [7] 8.61%

COc1ccc(C/C(O)=C(\C#N)c2nc3ccccc3[nH]2)cc1OC
inactive: growth inhibition [1] -4.85% | growth inhibition [2] 0.74% | viability increase [3] -1.93% | viability [4] 90.7% | viability [5] 87.7% | inhibition [6] 0.175% | RAM network inhibition [7] 3.13%

COC(=O)c1ccsc1NC(=O)C1COc2ccccc2O1 (stereo not given)
inactive: growth inhibition [1] 6.25% | growth inhibition [2] 8.76% | viability increase [3] -1.07% | viability [4] 92.4% | viability [5] 85.5% | inhibition [6] 0.425% | RAM network inhibition [7] 8.05%

O=C(O)CCCC(=O)N1CCN(c2cccc(Cl)c2)CC1
inactive: growth inhibition [1] -2.97% | growth inhibition [2] -1.71% | viability increase [3] -1.22% | viability [4] 95.2% | viability [5] 86.2% | inhibition [6] 2.33% | RAM network inhibition [7] 4.6%

O=C1CN(C(=O)c2ccc(Br)o2)C(c2ccccc2)c2cc(Br)ccc2N1 (stereo not given)
inactive: growth inhibition [1] -9.54% | growth inhibition [2] -12.8% | viability increase [3] -8.1% | viability [4] 58.3% | viability [5] 55.6% | inhibition [6] 4.09% | RAM network inhibition [7] 6.05%

COc1ccccc1C1(CC(=O)O)CCOC(C)(C)C1 (stereo not given)
inactive: growth inhibition [1] -2.27% | growth inhibition [2] -9.79% | viability increase [3] -1.61% | viability [4] 90.9% | viability [5] 92.2% | inhibition [6] 0.095% | RAM network inhibition [7] -1.44%

CC(NC(=O)CSc1ncnc2nc[nH]c12)c1ccccc1 (stereo not given)
inactive: growth inhibition [1] -15.5% | growth inhibition [2] -5.1% | viability increase [3] -0.99% | viability [4] 99.8% | viability [5] 96% | inhibition [6] 0.755% | RAM network inhibition [7] 0.48%

COc1cc2c(cc1OC)CN(S(C)(=O)=O)CC2
inactive: growth inhibition [1] -0.905% | growth inhibition [2] -20.7% | viability increase [3] -2.27% | viability [4] 110% | viability [5] 94.7% | inhibition [6] 1.33% | RAM network inhibition [7] 1.26%

COc1ccc(S(=O)(=O)N(C)c2c(C)n(C)n(-c3ccccc3)c2=O)cc1OC
inactive: growth inhibition [1] -5.13% | growth inhibition [2] 0.325% | viability increase [3] -1.65% | viability [4] 95.5% | viability [5] 102% | inhibition [6] 0.535% | RAM network inhibition [7] 3.38%

COc1cc2c(C(=O)NCc3ccccn3)cn(C)c(=O)c2cc1OC
inactive: growth inhibition [1] -8.38% | growth inhibition [2] -2.63% | viability increase [3] -1.1% | viability [4] 102% | viability [5] 95.3% | inhibition [6] 1.86% | RAM network inhibition [7] 1.07%

COc1ccccc1Nc1nc2ccccc2n1C
inactive: growth inhibition [1] -11.6% | growth inhibition [2] -24.9% | viability increase [3] 0.31% | viability [4] 94.7% | viability [5] 94.6% | inhibition [6] 1.44% | RAM network inhibition [7] 4.17%

CC(=O)Nc1sc(C)c(C)c1CN1CCN(S(=O)(=O)c2ccccc2)CC1
inactive: growth inhibition [1] -1.31% | growth inhibition [2] -23.5% | viability increase [3] -2.28% | viability [4] 88.5% | viability [5] 85% | inhibition [6] -0.365% | RAM network inhibition [7] 1.74%

Cc1cc2cc(CNS(=O)(=O)N(C)C)ccc2[nH]1
inactive: growth inhibition [1] 0.12% | growth inhibition [2] -6.88% | viability increase [3] -0.59% | viability [4] 101% | viability [5] 106% | inhibition [6] 1.48% | RAM network inhibition [7] 3.27%

O=C(COc1ccc2c3c(c(=O)oc2c1)CCC3)c1ccc2c(c1)OCO2
inactive: growth inhibition [1] -8.44% | growth inhibition [2] -1.49% | viability increase [3] 2.35% | viability [4] 63.2% | viability [5] 65.1% | inhibition [6] 2.27% | RAM network inhibition [7] 7.83%

CCc1cc(=O)oc2cc(C)cc(O)c12
inactive: growth inhibition [1] -16.6% | growth inhibition [2] -7.76% | viability increase [3] -1.72% | viability [4] 95.3% | viability [5] 99.8% | inhibition [6] 0.2% | RAM network inhibition [7] 1.99%

Cn1nc(CC(=O)NC2CCCCCC2)c2ccccc2c1=O
inactive: growth inhibition [1] 3.21% | growth inhibition [2] 6.03% | viability increase [3] -2.58% | viability [4] 62.4% | viability [5] 76.4% | inhibition [6] 0.825% | RAM network inhibition [7] 1.38%

CCOc1cc(C2CC(=O)NC(SCC)=C2C#N)ccc1O (stereo not given)
inactive: growth inhibition [1] -16.8% | growth inhibition [2] -5.38% | viability increase [3] -1.97% | viability [4] 107% | viability [5] 92.6% | inhibition [6] 1.97% | RAM network inhibition [7] 0.15%

O=C(NCCN1C(=O)C2C3C=CC(C3)C2C1=O)Nc1ccccc1O (stereo not given)
inactive: growth inhibition [1] -6.45% | growth inhibition [2] -1.21% | viability increase [3] -1.45% | viability [4] 106% | viability [5] 106% | inhibition [6] 1.5% | RAM network inhibition [7] 4.02%

COc1ccc(-c2cn3c(C)c(C(=O)N4CCN(c5ccc(OC)cc5)CC4)sc3n2)cc1
inactive: growth inhibition [1] -5.73% | growth inhibition [2] -9.94% | viability increase [3] -1.79% | viability [4] 103% | viability [5] 104% | inhibition [6] 2.58% | RAM network inhibition [7] 3.17%

CN(C)CCNc1nc2c(c(=O)[nH]c(=O)n2C)n1CCCc1ccccc1
inactive: growth inhibition [1] -14.9% | growth inhibition [2] 4.34% | viability increase [3] -1.16% | viability [4] 93.1% | viability [5] 93.9% | inhibition [6] 2.04% | RAM network inhibition [7] 0.47%

COc1ccc(S(=O)(=O)N(CC(=O)Nc2ccc3c(c2)OCO3)c2ccccc2OC)cc1
inactive: growth inhibition [1] -20.4% | growth inhibition [2] -13.9% | viability increase [3] -5.32% | viability [4] 69% | viability [5] 79.8% | inhibition [6] 2.13% | RAM network inhibition [7] 6.05%

O=C(CSc1nc2c(c(=O)n1-c1ccc(Cl)cc1)SCC2)N1CCOCC1
inactive: growth inhibition [1] -10.3% | growth inhibition [2] -2.5% | viability increase [3] -2.79% | viability [4] 97.6% | viability [5] 101% | inhibition [6] -0.06% | RAM network inhibition [7] -0.16%

COc1ccc(-n2nc3c(c2NC(=O)c2ccc(Br)cc2)CS(=O)C3)cc1 (stereo not given)
inactive: growth inhibition [1] -4.15% | growth inhibition [2] 4.82% | viability increase [3] -2.41% | viability [4] 85.3% | viability [5] 91.5% | inhibition [6] 0.805% | RAM network inhibition [7] 2.87%

CC(=O)c1cc(CN2C(=O)CCC2=O)cs1
inactive: growth inhibition [1] -5.33% | growth inhibition [2] -9.9% | viability increase [3] -0.46% | viability [4] 94.1% | viability [5] 95.6% | inhibition [6] 1.64% | RAM network inhibition [7] 1.46%

O=C(NC1CCCCC1)c1ccc(S(=O)(=O)N2CCOCC2)cc1
inactive: growth inhibition [1] -2.04% | growth inhibition [2] -2.56% | viability increase [3] 0.17% | viability [4] 104% | viability [5] 101% | inhibition [6] 0.855% | RAM network inhibition [7] -0.73%
